Results reported in ChEMBL document CHEMBL3351414, “Novel 9'-substituted-noscapines: synthesis with Suzuki cross-coupling, structure elucidation and biological evaluation” (Eur J Med Chem, 2014).
Active and inactive are the calls of the source. No cut-off for these calls is given here.

Assays:
HeLa [1] = assay: Cell cycle arrest in human HeLa cells assessed as accumulation at G2/M phase at 25 uM after 24 hrs by flow cytometry; type: functional
How it was run: (§1)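 5×10^5 HeLa or Jurkat cells exposed to graded compound concentrations for 24 h. Cells were fixed in ice-cold 70% ethanol, lysed with RNase A/0.1% Triton X-100 buffer and stained with propidium iodide. DNA content was read by flow cytometry. Phase percentages are mean ± SEM of three independent experiments.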

HT-29 = assay: Antiproliferative activity against human HT-29 cells assessed as reduction in cell viability after 72 hrs by MTT assay; type: functional, cell-based; conditions: HT-29, 72 h
How it was run: (§2)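 Cells kept in RPMI-1640 (Jurkat, SEM, RS4;11) or DMEM (A549, HeLa, IGROV-1, HT-29) with 10% FBS plus penicillin/streptomycin. 8×10^3 cells per well were left 18 h at 37 °C in 5% CO2. Medium was then replaced with fresh medium holding graded compound concentrations from 10 mM DMSO stocks. Cells were incubated 72 h and viability read by MTT. IC50 is the mean ± SEM from dose–response curves of at least three independent experiments.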

HeLa [2] = assay: Induction of apoptosis in human HeLa cells assessed as mitochondrial membrane depolarization after 24 to 48 hrs using JC-1 staining-based fluorescence assay; type: functional, cell-based
How it was run: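 Mitochondrial membrane potential was read with the JC-1 dye in HeLa cells after 24 or 48 h at graded concentrations. Data are mean ± SEM of three independent experiments.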

HeLa [3] = assay: Effect on cell morphology in human HeLa cells at 25 uM after 24 hrs using phalloidin staining by confocal microscopy; type: functional, cell-based
How it was run: (§3)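 After 24 h at 25 µM, HeLa cells were stained with anti-PCM1 and Alexa-conjugated secondary antibody, with phalloidin-tetramethylrhodamine B for actin and DAPI for nuclei. Cells were imaged by confocal microscopy at 60×.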

HeLa [4] = assay: Induction of apoptosis in human HeLa cells assessed as ROS production at 6.2 to 50 uM after 24 to 48 hrs using H2-DCFDA -based flow cytometry relative to control; type: functional, cell-based
How it was run: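 HeLa cells incubated 24 or 48 h at the indicated concentrations, stained with H2-DCFDA and analysed by flow cytometry. Data are mean ± SEM of three independent experiments.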

HeLa [5] = assay: Induction of apoptosis in human HeLa cells assessed as early apoptotic cells at 25 uM after 24 hrs using Annexin-V/PI staining by flow cytometry (reference value: 5.26 %); type: functional
HeLa [6] = assay: Induction of apoptosis in human HeLa cells assessed as caspase 9 cleavage at 25 uM after 24 to 48 hrs by Western blot analysis; type: functional, cell-based
How it was run: (§4)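 HeLa cells treated 24 or 48 h at 25 µM, then lysed. 20 µg protein per lane was run on SDS-PAGE and transferred to PVDF. Membranes were probed 2 h at room temperature for cleaved caspase-9, caspase-3, cleaved PARP, Bcl-2, Mcl-1 or Bax, with peroxidase secondary antibody and ECL. β-Actin reprobe served as loading control.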

[7] = Antiproliferative activity against human SEM cells assessed as reduction in cell viability after 72 hrs by MTT assay; type: functional, cell-based; how it was run: as §2
HeLa [8] = assay: Induction of apoptosis in human HeLa cells assessed as late apoptotic cells at 25 uM after 24 hrs using Annexin-V/PI staining by flow cytometry (reference value: 4.31 %); type: functional
HeLa [9] = assay: Effect on cell morphology in human HeLa cells assessed as disorganization of actin filament at 25 uM after 24 hrs by confocal microscopy relative to control; type: functional, cell-based; how it was run: as §3
HeLa [10] = assay: Induction of apoptosis in human HeLa cells assessed as PARP cleavage at 25 uM after 24 to 48 hrs by Western blot analysis; type: functional, cell-based; how it was run: as §4
Tubulin = Tubulin (Bos taurus, UniProt Q6B856+Q862L2+Q862F3); assay: Inhibition of bovine brain tubulin assessed as rate of assembly preincubated for 15 mins by turbidimetry
How it was run: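 Bovine brain tubulin at 10 µM (1.0 mg/mL) in 0.8 M monosodium glutamate pH 6.6 with 4% DMSO and varying compound was preincubated 15 min at 30 °C, then chilled. GTP was added to 0.4 mM final and the temperature jumped from 0 to 30 °C. Turbidity was followed at 350 nm, scoring either maximum rate or extent of assembly at 20 min.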

HeLa [11] = assay: Induction of apoptosis in human HeLa cells at 6.2 to 50 uM using Annexin-V/PI staining by flow cytometry; type: functional, cell-based; conditions: TDE = time-dependent effect
Jurkat [12] = assay: Cell cycle arrest in human Jurkat cells assessed as accumulation at G2/M phase after 24 hrs by flow cytometry; type: functional, cell-based; how it was run: as §1
Jurkat [13] = assay: Antiproliferative activity against human Jurkat cells assessed as reduction in cell viability after 72 hrs by MTT assay; type: functional, cell-based; how it was run: as §2
A549 = assay: Antiproliferative activity against human A549 cells assessed as reduction in cell viability after 72 hrs by MTT assay; type: functional, cell-based; conditions: A549, 72 h; how it was run: as §2
HeLa [14] = assay: Induction of apoptosis in human HeLa cells assessed as late necrotic cells at 25 uM after 24 hrs using Annexin-V/PI staining by flow cytometry (reference value: 3.70 %); type: functional
HeLa [15] = assay: Downregulation of phosphorylated form of cdc25c protein level in human HeLa cells at 25 uM after 24 hrs by Western blot analysis; type: functional, cell-based
How it was run: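 HeLa cells treated 24 or 48 h at 25 µM, then washed in PBS and lysed 30 min on ice. 20 µg protein per lane was resolved on 7.5–15% SDS-PAGE and blotted to PVDF. Blots were probed for cyclin B, p-cdc2 Tyr15, cdc25C and γH2A.X, with β-actin reprobe as loading control and ECL detection.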

HeLa [16] = assay: Induction of apoptosis in human HeLa cells assessed as reduction in Bcl-2 expression at 25 uM after 48 hrs by Western blot analysis; type: functional, cell-based; how it was run: as §4
HeLa [17] = assay: Cell cycle arrest in human HeLa cells assessed as accumulation at G2/M phase after 24 hrs by flow cytometry; type: functional, cell-based; how it was run: as §1
[18] = Antiproliferative activity against human RS4:11 cells assessed as reduction in cell viability after 72 hrs by MTT assay; type: functional, cell-based; conditions: RS4-11, 72 h; how it was run: as §2
HeLa [19] = assay: Cell cycle arrest in human HeLa cells assessed as accumulation at G2/M phase at 10 to 25 uM after 24 hrs by flow cytometry; type: functional, cell-based; how it was run: as §1
Tubulin (Bos taurus) = Tubulin (Bos taurus) (UniProt Q6B856+Q862L2+Q862F3); assay: Displacement of [3H]colchicine from bovine brain tubulin at 500 uM after 10 mins by liquid scintillation counting
PBL [20] = assay: Cytotoxicity against PHA-stimulated human PBLs assessed as reduction in cell growth; type: cell-based
How it was run: (§5)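 Peripheral blood lymphocytes from healthy donors, tested either resting (no PHA) or PHA-stimulated. Value is the concentration reducing cell growth by 50%, mean ± SEM of three separate experiments.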

HeLa [21] = assay: Induction of apoptosis in human HeLa cells assessed as viable cells at 25 uM after 24 hrs using Annexin-V/PI staining by flow cytometry (reference value: 86.7 %); type: functional; conditions: read-out: Activity
HeLa [22] = assay: Induction of apoptosis in human HeLa cells assessed as caspase 3 cleavage at 25 uM after 24 to 48 hrs by Western blot analysis; type: functional, cell-based; how it was run: as §4
HeLa [23] = assay: Induction of apoptosis in human HeLa cells assessed as reduction in Bcl-2 expression at 25 uM after 24 hrs by Western blot analysis; type: functional, cell-based; how it was run: as §4
PBL [24] = assay: Cytotoxicity against resting human PBLs assessed as reduction in cell growth; type: cell-based; how it was run: as §5

COc1ccc2c(c1OC)C(=O)O[C@@H]2[C@H]1c2c(c(C)c3c(c2OC)OCO3)CCN1C
Activity (HeLa [1]): >80% | IC50 (HT-29): 34 µM | Activity (HeLa [2]): Dose-dependent effect | Activity (HeLa [3]): Active | Activity (HeLa [4]): Active | Activity (HeLa [5]): 12.5% | Activity (HeLa [6]): Active | IC50 [7]: 4.3 µM | Activity (HeLa [8]): 13.9% | Activity (HeLa [9]): Active | Activity (HeLa [10]): Active | IC50 (Tubulin): 220 µM | Activity (HeLa [11]): tde | Activity (Jurkat [12]): Dose-dependent effect | IC50 (Jurkat [13]): 5.9 µM | IC50 (A549): > 100 µM | Activity (HeLa [14]): 17.1% | Activity (HeLa [15]): Active | Activity (HeLa [16]): Active | Activity (HeLa [17]): Dose-dependent effect | IC50 [18]: 15.8 µM | Activity (HeLa [19]): Active | inhibition (Tubulin (Bos taurus)): 39% | IC50 (PBL [20]): > 200 µM | viability at 25 µM (HeLa [21]): 9.8% | Activity (HeLa [22]): Active | Activity (HeLa [23]): Active | IC50 (PBL [24]): > 200 µM

COc1ccc2c(c1OC)C(=O)O[C@@H]2[C@H]1c2c(c(-c3ccc(C)cc3)c3c(c2OC)OCO3)CCN1C
Activity (HeLa [1]): >80% | IC50 (HT-29): 24.9 µM | Activity (HeLa [2]): Dose-dependent effect | Activity (HeLa [3]): Active | Activity (HeLa [4]): Active | Activity (HeLa [5]): 14.3% | Activity (HeLa [6]): Active | IC50 [7]: 7.4 µM | Activity (HeLa [8]): 22.9% | Activity (HeLa [9]): Active | Activity (HeLa [10]): Active | IC50 (Tubulin): 45 µM | Activity (HeLa [11]): tde | Activity (Jurkat [12]): Dose-dependent effect | IC50 (Jurkat [13]): 5.1 µM | IC50 (A549): 22.2 µM | Activity (HeLa [14]): 11.1% | Activity (HeLa [15]): Active | Activity (HeLa [16]): Active | Activity (HeLa [17]): Dose-dependent effect | IC50 [18]: 16.4 µM | Activity (HeLa [19]): Active | inhibition (Tubulin (Bos taurus)): 64% | IC50 (PBL [20]): > 200 µM | viability at 25 µM (HeLa [21]): 5.88% | Activity (HeLa [22]): Active | Activity (HeLa [23]): inactive | IC50 (PBL [24]): > 200 µM

COc1ccc2c(c1OC)C(=O)O[C@@H]2[C@H]1c2c(c(Br)c3c(c2OC)OCO3)CCN1C
Activity (HeLa [1]): >80% | IC50 (HT-29): 18.7 µM | Activity (HeLa [2]): Dose-dependent effect | Activity (HeLa [3]): Active | Activity (HeLa [4]): Active | Activity (HeLa [5]): 57.3% | Activity (HeLa [6]): Active | IC50 [7]: 1.8 µM | Activity (HeLa [8]): 44.7% | Activity (HeLa [9]): Active | Activity (HeLa [10]): Active | IC50 (Tubulin): > 400 µM | Activity (HeLa [11]): tde | Activity (Jurkat [12]): Dose-dependent effect | IC50 (Jurkat [13]): 3 µM | IC50 (A549): 73.9 µM | Activity (HeLa [14]): 53.7% | Activity (HeLa [15]): Active | Activity (HeLa [16]): Active | Activity (HeLa [17]): Dose-dependent effect | IC50 [18]: 1.4 µM | Activity (HeLa [19]): Active | inhibition (Tubulin (Bos taurus)): 34% | IC50 (PBL [20]): 92.2 µM | viability at 25 µM (HeLa [21]): 76.8% | Activity (HeLa [22]): Active | Activity (HeLa [23]): Active | IC50 (PBL [24]): > 200 µM
